# *1 amine or outer side, *2 acyl side, *3 side chain or, on linkers, in order; H or OH if unused. Where a SMILES comes first, the peptide text is derived from it. Bridges are numbered along the chain shown (N, C = ends). [ ]: non-standard residue; d: D form. The star is where a group is joined. Staurosporine = CO[C@@H]1[C@H](N(C)*)C[C@H]2O[C@]1(C)n1c3ccccc3c3c4c(c5c6ccccc6n2c5c31)C(=O)NC4; Suc = O=C(CCC(=O)[*:2])[*:1]; Dap = NC[C@H](N)C(=O)O; βAla = NCCC(=O)O
# What was measured:
# [1] = molecular target: Proto-oncogene tyrosine-protein kinase Src (Homo sapiens) (UniProt P12931); assay: Binding affinity to human SRC at 500 nM by cell-based competition binding assay relative to control in presence of DTT
# [2] = molecular target: Hepatocyte growth factor receptor (Homo sapiens) (UniProt P08581); assay: Binding affinity to human MET at 500 nM by cell-based competition binding assay relative to control in presence of DTT
# [3] = molecular target: Tyrosine-protein kinase ABL1 (Homo sapiens) (UniProt P00519); assay: Binding affinity to human ABL1 at 500 nM by cell-based competition binding assay relative to control in presence of DTT
# In short: (§1)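 Kinase binding profiling ran on a commercial (Ambit) competitive binding screen against a panel of 90 kinases. The screen used reducing conditions with 7.5 mM DTT. To withstand the DTT, the bivalent ligand was tested as its amide isostere, with the disulfide replaced. A staurosporine derivative carrying a 3 β-alanine linker was run as the reference compound.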
# [4] = molecular target: Phosphatidylinositol 4,5-bisphosphate 3-kinase catalytic subunit alpha isoform (Homo sapiens) (UniProt P42336); assay: Binding affinity to human PIK3Calpha at 200 nM by cell-based competition binding assay relative to control in presence of DTT
# [5] = molecular target: T1, Tyrosine-protein kinase JAK3 (Homo sapiens) (UniProt P52333); assay: Binding affinity to human JAK3 kinase domain 2 at 200 nM by cell-based competition binding assay relative to control in presence of DTT
# T1 sequence (whole entry): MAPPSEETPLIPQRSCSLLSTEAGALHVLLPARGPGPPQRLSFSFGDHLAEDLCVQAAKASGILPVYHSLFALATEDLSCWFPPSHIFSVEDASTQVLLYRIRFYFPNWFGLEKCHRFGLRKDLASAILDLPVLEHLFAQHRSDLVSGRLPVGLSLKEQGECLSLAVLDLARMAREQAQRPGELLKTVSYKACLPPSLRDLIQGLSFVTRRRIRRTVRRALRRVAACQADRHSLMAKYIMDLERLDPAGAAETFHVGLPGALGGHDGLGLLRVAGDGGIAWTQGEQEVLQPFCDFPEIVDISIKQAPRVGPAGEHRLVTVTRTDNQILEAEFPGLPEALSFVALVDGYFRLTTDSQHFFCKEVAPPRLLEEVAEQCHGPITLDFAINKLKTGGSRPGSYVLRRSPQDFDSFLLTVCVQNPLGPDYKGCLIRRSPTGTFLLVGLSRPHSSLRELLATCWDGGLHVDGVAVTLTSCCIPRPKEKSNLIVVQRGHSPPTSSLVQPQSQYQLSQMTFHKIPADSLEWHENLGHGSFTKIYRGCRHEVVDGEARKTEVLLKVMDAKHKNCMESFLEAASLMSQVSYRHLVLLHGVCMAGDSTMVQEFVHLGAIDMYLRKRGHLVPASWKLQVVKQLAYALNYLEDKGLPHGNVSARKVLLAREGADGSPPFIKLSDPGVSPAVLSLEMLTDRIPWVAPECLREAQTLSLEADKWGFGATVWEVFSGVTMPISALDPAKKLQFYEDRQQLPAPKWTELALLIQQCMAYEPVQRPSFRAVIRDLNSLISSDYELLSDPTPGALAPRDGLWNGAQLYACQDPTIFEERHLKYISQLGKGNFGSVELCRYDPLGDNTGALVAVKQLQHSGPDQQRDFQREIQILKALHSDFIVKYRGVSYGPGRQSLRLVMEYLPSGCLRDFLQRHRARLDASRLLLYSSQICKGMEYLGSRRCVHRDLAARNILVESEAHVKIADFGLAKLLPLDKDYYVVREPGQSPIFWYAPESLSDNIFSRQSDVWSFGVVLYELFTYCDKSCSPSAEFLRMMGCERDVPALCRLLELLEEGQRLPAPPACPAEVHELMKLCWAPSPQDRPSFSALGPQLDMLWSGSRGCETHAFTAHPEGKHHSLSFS
# In short: (§2)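 Competition binding screen (Ambit) across a panel of 90 kinases, scoring test ligand displacement of each kinase's binding relative to control. The screen ran under reducing conditions with 7.5 mM DTT.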
# [6] = molecular target: Mitogen-activated protein kinase 9 (Homo sapiens) (UniProt P45984); assay: Binding affinity to human JNK2 at 200 nM by cell-based competition binding assay relative to control in presence of DTT; in short: as §2
# [7] = molecular target: T2, 3-phosphoinositide-dependent protein kinase 1 (Homo sapiens) (UniProt O15530); assay: Binding affinity to human PDPK1 at 200 nM by cell-based competition binding assay relative to control in presence of DTT
# T2 sequence (whole entry): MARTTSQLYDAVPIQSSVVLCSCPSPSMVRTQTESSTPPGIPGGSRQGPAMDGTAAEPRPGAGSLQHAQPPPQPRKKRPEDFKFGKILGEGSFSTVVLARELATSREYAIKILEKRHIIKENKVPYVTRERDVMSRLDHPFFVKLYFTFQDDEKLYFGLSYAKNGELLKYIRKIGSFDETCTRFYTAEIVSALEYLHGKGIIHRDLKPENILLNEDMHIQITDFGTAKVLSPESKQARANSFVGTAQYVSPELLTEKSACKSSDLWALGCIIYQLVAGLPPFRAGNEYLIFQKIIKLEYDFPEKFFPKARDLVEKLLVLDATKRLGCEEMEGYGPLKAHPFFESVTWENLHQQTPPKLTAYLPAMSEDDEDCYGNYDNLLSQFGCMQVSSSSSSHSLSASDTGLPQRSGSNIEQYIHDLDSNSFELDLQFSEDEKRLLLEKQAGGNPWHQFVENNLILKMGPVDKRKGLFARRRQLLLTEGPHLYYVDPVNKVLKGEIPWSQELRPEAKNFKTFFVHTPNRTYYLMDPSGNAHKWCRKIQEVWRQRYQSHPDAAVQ
# [8] = molecular target: RAC-beta serine/threonine-protein kinase (Homo sapiens) (UniProt P31751); assay: Binding affinity to human AKT2 at 200 nM by cell-based competition binding assay relative to control in presence of DTT; in short: as §1
# [9] = molecular target: Dual specificity mitogen-activated protein kinase kinase 2 (Homo sapiens) (UniProt P36507); assay: Binding affinity to human MEK2 at 200 nM by cell-based competition binding assay relative to control in presence of DTT
# [10] = molecular target: Receptor tyrosine-protein kinase erbB-2 (Homo sapiens) (UniProt P04626); assay: Binding affinity to human ERBB2 at 50 nM by cell-based competition binding assay relative to control in presence of DTT
# In short: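 Commercial (Ambit) competitive kinase-binding panel of 90 kinases measured the binding profile. Run under reducing conditions of 7.5 mM DTT. Binding is expressed relative to control.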
# [11] = molecular target: Proto-oncogene tyrosine-protein kinase Src (Homo sapiens) (UniProt P12931); assay: Binding affinity to human SRC at 50 nM by cell-based competition binding assay relative to control in presence of DTT
# [12] = molecular target: Mitogen-activated protein kinase kinase kinase 4 (Homo sapiens) (UniProt Q9Y6R4); assay: Binding affinity to human MAP3K4 at 50 nM by cell-based competition binding assay relative to control in presence of DTT; in short: as §2
# Proto-oncogene tyrosine-protein kinase Src (Homo sapiens), sequence (P12931 2-536 limits assumed): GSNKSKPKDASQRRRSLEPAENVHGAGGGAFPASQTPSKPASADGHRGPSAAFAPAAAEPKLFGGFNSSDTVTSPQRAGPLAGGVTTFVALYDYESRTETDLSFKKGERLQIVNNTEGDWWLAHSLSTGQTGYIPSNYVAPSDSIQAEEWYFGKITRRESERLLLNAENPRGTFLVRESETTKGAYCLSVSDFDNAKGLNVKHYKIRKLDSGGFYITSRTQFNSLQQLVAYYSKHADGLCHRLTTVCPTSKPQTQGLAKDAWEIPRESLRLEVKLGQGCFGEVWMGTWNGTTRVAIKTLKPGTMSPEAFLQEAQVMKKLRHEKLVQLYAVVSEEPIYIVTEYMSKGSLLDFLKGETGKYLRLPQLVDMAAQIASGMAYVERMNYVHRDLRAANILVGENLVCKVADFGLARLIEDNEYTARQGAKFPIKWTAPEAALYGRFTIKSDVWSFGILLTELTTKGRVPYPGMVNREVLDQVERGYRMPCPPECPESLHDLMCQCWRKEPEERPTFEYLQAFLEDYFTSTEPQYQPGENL
# Hepatocyte growth factor receptor (Homo sapiens), sequence (P08581 whole entry): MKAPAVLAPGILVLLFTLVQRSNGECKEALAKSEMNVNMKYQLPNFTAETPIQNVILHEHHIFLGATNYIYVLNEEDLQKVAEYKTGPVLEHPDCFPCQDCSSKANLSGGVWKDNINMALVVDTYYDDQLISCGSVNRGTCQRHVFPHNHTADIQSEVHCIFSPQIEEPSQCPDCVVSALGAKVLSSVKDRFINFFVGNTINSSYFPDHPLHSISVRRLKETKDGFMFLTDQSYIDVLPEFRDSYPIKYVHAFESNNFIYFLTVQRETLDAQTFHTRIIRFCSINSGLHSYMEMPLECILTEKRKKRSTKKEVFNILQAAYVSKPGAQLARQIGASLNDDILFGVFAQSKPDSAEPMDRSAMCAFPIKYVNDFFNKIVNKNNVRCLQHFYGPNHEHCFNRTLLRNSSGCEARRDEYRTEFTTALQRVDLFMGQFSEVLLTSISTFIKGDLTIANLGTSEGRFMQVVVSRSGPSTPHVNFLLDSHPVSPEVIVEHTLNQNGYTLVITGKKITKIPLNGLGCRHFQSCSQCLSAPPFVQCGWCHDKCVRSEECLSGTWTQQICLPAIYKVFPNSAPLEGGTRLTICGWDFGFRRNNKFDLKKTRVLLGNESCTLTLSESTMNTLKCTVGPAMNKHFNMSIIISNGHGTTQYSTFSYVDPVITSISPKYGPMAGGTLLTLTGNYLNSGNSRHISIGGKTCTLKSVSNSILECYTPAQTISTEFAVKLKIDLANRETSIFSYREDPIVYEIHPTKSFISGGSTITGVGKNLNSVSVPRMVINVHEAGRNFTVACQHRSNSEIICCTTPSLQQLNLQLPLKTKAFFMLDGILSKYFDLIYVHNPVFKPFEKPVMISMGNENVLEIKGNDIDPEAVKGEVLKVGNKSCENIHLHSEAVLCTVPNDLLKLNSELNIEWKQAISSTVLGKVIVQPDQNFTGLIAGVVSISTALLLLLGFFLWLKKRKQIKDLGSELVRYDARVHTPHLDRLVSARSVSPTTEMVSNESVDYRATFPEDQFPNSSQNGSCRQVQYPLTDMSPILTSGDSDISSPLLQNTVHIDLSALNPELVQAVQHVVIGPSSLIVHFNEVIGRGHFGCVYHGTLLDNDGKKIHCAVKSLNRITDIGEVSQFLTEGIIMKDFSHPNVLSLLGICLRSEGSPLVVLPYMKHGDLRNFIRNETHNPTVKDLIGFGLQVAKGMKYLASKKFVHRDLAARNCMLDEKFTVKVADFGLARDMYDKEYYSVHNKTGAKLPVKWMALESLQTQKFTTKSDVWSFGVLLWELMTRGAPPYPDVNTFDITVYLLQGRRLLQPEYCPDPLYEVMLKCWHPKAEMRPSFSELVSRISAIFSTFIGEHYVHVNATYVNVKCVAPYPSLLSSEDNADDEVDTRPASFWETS
# Mitogen-activated protein kinase 9 (Homo sapiens), sequence (P45984 whole entry, looked up): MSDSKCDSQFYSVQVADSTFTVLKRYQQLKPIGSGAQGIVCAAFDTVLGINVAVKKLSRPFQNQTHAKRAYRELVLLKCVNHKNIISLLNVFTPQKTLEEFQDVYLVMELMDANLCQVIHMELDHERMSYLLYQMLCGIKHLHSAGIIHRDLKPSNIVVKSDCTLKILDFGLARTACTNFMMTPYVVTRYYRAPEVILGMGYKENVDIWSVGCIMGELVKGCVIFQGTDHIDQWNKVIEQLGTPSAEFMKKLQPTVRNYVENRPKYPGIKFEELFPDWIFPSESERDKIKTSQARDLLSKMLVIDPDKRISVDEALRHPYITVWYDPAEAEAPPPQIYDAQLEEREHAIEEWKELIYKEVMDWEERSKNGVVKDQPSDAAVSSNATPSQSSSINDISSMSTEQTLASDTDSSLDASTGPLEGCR
# Tyrosine-protein kinase ABL1 (Homo sapiens), sequence (P00519 whole entry): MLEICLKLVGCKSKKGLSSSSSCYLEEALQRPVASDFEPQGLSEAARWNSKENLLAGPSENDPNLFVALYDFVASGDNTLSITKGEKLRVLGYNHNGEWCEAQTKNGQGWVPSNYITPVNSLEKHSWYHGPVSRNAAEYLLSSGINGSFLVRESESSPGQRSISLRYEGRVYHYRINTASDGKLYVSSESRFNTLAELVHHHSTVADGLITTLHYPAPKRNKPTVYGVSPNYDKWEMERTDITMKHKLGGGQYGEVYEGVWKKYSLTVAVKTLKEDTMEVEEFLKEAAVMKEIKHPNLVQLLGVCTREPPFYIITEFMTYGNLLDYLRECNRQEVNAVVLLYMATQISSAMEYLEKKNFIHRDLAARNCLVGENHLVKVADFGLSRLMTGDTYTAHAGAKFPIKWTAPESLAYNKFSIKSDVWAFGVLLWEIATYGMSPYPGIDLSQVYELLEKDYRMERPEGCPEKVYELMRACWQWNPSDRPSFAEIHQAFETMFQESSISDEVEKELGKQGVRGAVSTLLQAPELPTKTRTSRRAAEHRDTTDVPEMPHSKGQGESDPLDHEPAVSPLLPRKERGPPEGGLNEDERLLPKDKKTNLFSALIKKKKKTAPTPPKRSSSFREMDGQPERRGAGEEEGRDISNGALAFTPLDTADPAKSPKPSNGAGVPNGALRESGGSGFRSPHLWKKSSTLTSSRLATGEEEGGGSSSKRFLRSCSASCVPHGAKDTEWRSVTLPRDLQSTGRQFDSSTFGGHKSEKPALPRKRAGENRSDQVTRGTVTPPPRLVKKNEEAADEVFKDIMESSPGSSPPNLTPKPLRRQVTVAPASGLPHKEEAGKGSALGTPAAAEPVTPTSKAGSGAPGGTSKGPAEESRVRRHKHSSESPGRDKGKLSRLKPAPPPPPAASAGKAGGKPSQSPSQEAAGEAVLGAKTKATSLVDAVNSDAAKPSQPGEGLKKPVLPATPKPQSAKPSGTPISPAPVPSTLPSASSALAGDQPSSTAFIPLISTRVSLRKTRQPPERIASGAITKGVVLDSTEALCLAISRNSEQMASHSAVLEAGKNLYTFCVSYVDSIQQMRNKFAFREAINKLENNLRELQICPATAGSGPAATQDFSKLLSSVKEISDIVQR
# Receptor tyrosine-protein kinase erbB-2 (Homo sapiens), sequence (P04626 whole entry): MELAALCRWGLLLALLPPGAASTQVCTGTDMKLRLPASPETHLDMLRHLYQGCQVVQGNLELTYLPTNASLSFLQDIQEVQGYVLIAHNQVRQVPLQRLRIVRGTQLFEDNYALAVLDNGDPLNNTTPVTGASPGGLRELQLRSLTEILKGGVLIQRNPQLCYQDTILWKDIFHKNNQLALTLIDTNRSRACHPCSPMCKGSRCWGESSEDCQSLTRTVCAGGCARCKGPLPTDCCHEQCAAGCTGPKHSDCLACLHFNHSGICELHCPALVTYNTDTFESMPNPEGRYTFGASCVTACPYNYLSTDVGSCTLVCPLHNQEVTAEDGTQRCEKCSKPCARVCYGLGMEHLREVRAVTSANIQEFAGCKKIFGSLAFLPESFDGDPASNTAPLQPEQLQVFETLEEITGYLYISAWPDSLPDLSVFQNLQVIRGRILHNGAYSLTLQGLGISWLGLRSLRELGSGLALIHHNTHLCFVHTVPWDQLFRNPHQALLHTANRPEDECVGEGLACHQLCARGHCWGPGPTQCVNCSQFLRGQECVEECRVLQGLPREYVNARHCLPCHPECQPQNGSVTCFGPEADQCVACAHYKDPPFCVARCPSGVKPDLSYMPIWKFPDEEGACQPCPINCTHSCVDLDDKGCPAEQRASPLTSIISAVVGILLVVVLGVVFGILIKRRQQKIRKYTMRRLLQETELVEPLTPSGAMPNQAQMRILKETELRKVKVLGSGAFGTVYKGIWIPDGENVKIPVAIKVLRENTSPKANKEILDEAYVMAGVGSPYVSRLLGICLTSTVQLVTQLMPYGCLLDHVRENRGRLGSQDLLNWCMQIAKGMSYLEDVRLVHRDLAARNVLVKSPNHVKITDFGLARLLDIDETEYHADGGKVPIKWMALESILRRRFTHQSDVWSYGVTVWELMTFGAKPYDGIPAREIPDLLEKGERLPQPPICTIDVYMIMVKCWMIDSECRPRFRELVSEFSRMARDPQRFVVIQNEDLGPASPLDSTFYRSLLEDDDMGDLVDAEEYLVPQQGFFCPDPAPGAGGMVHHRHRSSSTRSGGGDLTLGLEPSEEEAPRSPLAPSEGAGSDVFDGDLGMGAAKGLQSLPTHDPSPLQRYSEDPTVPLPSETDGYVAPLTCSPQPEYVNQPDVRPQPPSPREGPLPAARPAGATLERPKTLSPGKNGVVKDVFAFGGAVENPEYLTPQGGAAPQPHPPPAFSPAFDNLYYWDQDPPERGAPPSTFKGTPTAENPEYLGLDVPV
structure (smiles),measurement,setting,value
CO[C@@H]1[C@H](N(C)C(=O)CCC(=O)NCCC(=O)NCCC(=O)NCCC(N)=O)C[C@H]2O[C@]1(C)n1c3ccccc3c3c4c(c5c6ccccc6n2c5c31)C(=O)NC4,Activity,[1],72%
same,Activity,[2],46%
same,Activity,[3],68%
CO[C@@H]1[C@H](N(C)C(=O)CCC(=O)NCCC(=O)NCCC(=O)NCCC(=O)NCCC(=O)NCCC(=O)NCCC(=O)NCCC(=O)N[C@H]2CSSC[C@@H](C(=O)NCC(N)=O)NC(=O)CNC(=O)[C@H](Cc3ccccc3)NC(=O)[C@H](C(C)C)NC(=O)[C@H](CCCNC(=N)N)NC(=O)[C@H](Cc3ccccc3)NC(=O)[C@H](C(C)C)NC2=O)C[C@H]2O[C@]1(C)n1c3ccccc3c3c4c(c5c6ccccc6n2c5c31)C(=O)NC4 ({Staurosporine-Suc-βAla-βAla-βAla-βAla-βAla-βAla-βAla}-CVFRVFGCG-NH2; disulfide 1-8),Activity,[4],89%
same,Activity,[5],4.6%
same,Activity,[6],89%
same,Activity,[7],16%
same,Activity,[8],100%
same,Activity,[9],100%
CO[C@@H]1[C@H](N(C)C(=O)CCC(=O)NCCC(=O)NCCC(=O)NCCC(=O)NCCC(=O)NCCC(=O)NCCC(=O)NCCC(=O)N[C@H]2CNC(=O)C[C@@H](C(N)=O)NC(=O)CNC(=O)[C@H](Cc3ccccc3)NC(=O)[C@H](C(C)C)NC(=O)[C@H](CCCNC(=N)N)NC(=O)[C@H](Cc3ccccc3)NC(=O)[C@H](C(C)C)NC2=O)C[C@H]2O[C@]1(C)n1c3ccccc3c3c4c(c5c6ccccc6n2c5c31)C(=O)NC4 ({Staurosporine-Suc-βAla-βAla-βAla-βAla-βAla-βAla-βAla}-[Dap]VFRVFGD-NH2; lactam 1-8),Activity,[10],100%
same,Activity,[11],100%
same,Activity,[12],96%

# From ChEMBL document CHEMBL1152541, “Staurosporine tethered peptide ligands that target cAMP-dependent protein kinase (PKA): optimization and selectivity profiling” (Bioorg Med Chem, 2009)
